Measured values published in PMC10918659 (ACS Omega, 2024).
Read-outs that look alike come from different tables or passages of the source. Blank lines part the entries; values can stand above or below the compound they belong to.

Key:
[1] = Serum biochemical parameters during NNK lung cancer induction; assay type: in vivo, Sprague-Dawley rats
Summary of the method: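 NNK was given to Sprague-Dawley rats (200–250 g) as […]. Tail-vein blood was clotted 30 min at RT, spun 20 min at 1200 rpm, and serum stored at −80 °C. TBARS: TCA/TBA/HCl at 95 °C for 15 min, […]. SOD: epinephrine in carbonate buffer pH 9.2, A295, reported as units/mg protein.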

Pharmacokinetic study = assay type: in vivo, Sprague-Dawley rats; details: for Cmax / MRT / Tmax / half-life: Sprague-Dawley, rat, inhaled or intranasal, 3.5 mg/kg; for Frel: relative to silibinin solution; for AUCtotal / CL: silibinin 3.5 mg/kg, NPs 2.5 mg/kg by microspray aerosolizer
[2] = cited from earlier work
Toxicity experiment = assay type: in vivo, Sprague-Dawley rats; details: daily for 2 weeks; SB 3.5 mg/kg, NPs 2.5 mg/kg
Summary of the method: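 Sprague-Dawley rats, n = 6 per group, were dosed daily for 2 weeks with free test compound (3.5 mg/kg), folate-conjugated nanoparticles (2.5 mg/kg), or saline via the caudal vein. Food and water were given freely. After 2 weeks, rats were sacrificed and lungs, liver, kidneys and spleen were weighed. Body-weight gain was recorded, and the organ index (mg/g) was calculated from organ weights.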

Compound: CN(CCCC(=O)c1cccnc1)N=O [NNK, 4-(methylnitrosamino)-1-(3-pyridyl)-1-butanone]
increase of MDA content in sera vs control ([1]; 2 months): 4.21% | reduction of SOD activity vs control ([1]; 2 months): 10.437% | increase of MDA content in sera vs control ([1]; 3 months): 21.4% | reduction of SOD activity vs control ([1]; 3 months): 29.16% | increase of MDA content in sera vs control ([1]; 4 months): 35.16% | reduction of SOD activity vs control ([1]; 4 months): 45.21%

Cmax (Pharmacokinetic study; lung): 32500 ± 25800 ng/mL | MRT (Pharmacokinetic study; lung): 3.88 ± 0.87 h | Tmax (Pharmacokinetic study; lung): 1 ± 2.21 h | half-life (Pharmacokinetic study; lung): 4.3 ± 0.58 h | Cmax (Pharmacokinetic study; plasma): 23600 ± 13200 ng/mL | MRT (Pharmacokinetic study; plasma): 4.25 ± 1.05 h | Tmax (Pharmacokinetic study; plasma): 1 ± 2.21 h | half-life (Pharmacokinetic study; plasma): 8.9 ± 1.25 h | Frel (Pharmacokinetic study; lung kinetics): 1 | AUCtotal (Pharmacokinetic study; lung kinetics): 745.2 ± 102.5 µg·h/mL | CL (Pharmacokinetic study; lung kinetics): 0.57 ± 1.02 h⁻¹ | time to reach peak (Pharmacokinetic study; lungs): 1 h | time to reach peak (Pharmacokinetic study; plasma): 1 h | Frel (Pharmacokinetic study; plasma kinetics): 1 | AUCtotal (Pharmacokinetic study; plasma kinetics): 978.5 ± 118.52 µg·h/mL | CL (Pharmacokinetic study; plasma kinetics): 0.87 ± 0.89 h⁻¹
Compound: COc1cc(C2Oc3cc([C@H]4Oc5cc(O)cc(O)c5C(=O)[C@@H]4O)ccc3OC2CO)ccc1O (stereo partly drawn) [silibinin]
Tmax ([2]; after oral administration): 2 to 4 h | half-life ([2]; after oral administration): 6 h | oral rate of absorption ([2]; conventional silibinin): 23–47% | increment in weight (Toxicity experiment): 29.85 ± 3.21 g | kidney organ index (Toxicity experiment): 3.78 mg/g | liver organ index (Toxicity experiment): 39.52 mg/g | lung organ index (Toxicity experiment): 6.27 mg/g | spleen organ index (Toxicity experiment): 7.42 mg/g
